Test system: MS2 coat protein
Assay: apparent Kd, MS2 coat protein; higher = weaker binding; RNA-MaP array; FMN 200 µM where present
Procedure, shortened: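 Each design was made on Illumina sequencing-chip clusters by stalled E. coli RNA polymerase and titrated with SNAP-549-labelled MS2 coat protein from 0.7 or 1.5 nM, doubling to 3 µM, in the absence and then the presence of constant ligand. The buffer was 100 mM Tris-HCl pH 7.5, 80 mM KCl, 4 mM MgCl2, BSA, DTT, yeast tRNA and Tween-20. The apparent Kd is the median of filtered per-cluster fits of binding curves, with green signal normalised to red-channel RNA signal and control-cluster median Fmax.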

[1] = designed as: OFF switch for flavin mononucleotide, no ligand
[2] = ligand present: flavin mononucleotide, designed as: OFF switch for flavin mononucleotide
[3] = designed as: ON switch for flavin mononucleotide, no ligand
[4] = ligand present: flavin mononucleotide, designed as: ON switch for flavin mononucleotide

Sequence	apparent Kd [1] [nM]	apparent Kd [2] [nM]	apparent Kd [3] [nM]	apparent Kd [4] [nM]
GGAUCGAAUGUGAGGAUAUACCUAUGGAUACAUAGGUAGAAGGCACAUGAGGAUCACCCAUGUUCCUACGGUCC	81.7	680	–	–
UCAUACAUGAGGAUCACCCAUGACAUGAGGAUCACCCAUGUGCAGGAUAUACGUGAUAUAAUAUAGUAGAAGGGCAGACUAUAU	51.9	57.6	–	–
AAAAGACAUGAGGAUCACCCAUGUAAAAACGUGGGAGGAUAUGUAUGGAAACCAGACUGUACAGAAGGCCUUUGUC	–	–	138	164
CCGAAACCUCAGAAGGACCACAUGAGGAUCACCCAUGUCAAGCAAAACGGUAGGAUAUGAGGGAAAUGUCGAUAUACCCGACAG	–	–	7.9	4.72
GUAGCAUUCUGAGGAUAUUCAUACCGGAAACGGACAUGAGGAUCACCCAUGUGGCGAAAGCCUUGGAAGAAGGCAGUAUGCUAC	–	–	4.27	3.56
UAUUAAUGCAAGGAUAUGCUAUUAAUUUUUUUUGCAGAAGGUGCAACAUGAGGAUCACCCAUGUUUGAGGGUAU	66.8	67.8	–	–
CCGAUAAGGAGAGGAUAUGGACAUGAGGAUCACCCAUGUACAUGGGAAUAUAUACUGAAUUUUUACUAGAAGGCUUACAUAAAU	15.6	12.6	–	–
UGGGCUUUAGGAUAUGCGUGUUGUAGUCGGCGAUGUGGUUCACAUGAGGAUCACCCAUGUAGAAGGAGGGUUUA	139	120	–	–
UUUAUAAAUUAGAAGGCGAGAUAAAAUACAAUAGACAUGAGGAUCACCCAUGUGUACCCAUGUUUUGAGGAUAUAGUCAUAUAU	–	–	804	536
ACAUGAGGAUCACCCAUGUGACCACAAUGGCUGAUGUAACAACAGGAUAUUCGUGAAUAUCUAACGAAGAAGGGUUAUGACUGG	71.4	65.2	–	–
AUUUUUAAGGUAGGAUAUAGUAUAAUGAUUUAAUUAGAAGGAUCUCACAUGAGGAUCACCCAUGUAAUAGGAUUACCCAUGUAU	27.8	22.7	–	–
UGUAAUGUUAUUACAGAGGUUUAGAAGGAUAUACAUCGACAUGACCGUACAUGAGGAUCACCCAUGUAGAAGGUCUAACUUCGU	5.43	5.31	–	–
AGUUGGCGAGGAUAUACAUGAGGAUCACCCAUGUGAAAUCGAGAAAAAAUAGGGAAAAGUAGAAGGCGCAGACA	10.3	12.1	–	–
AAAACGGCACGUCCCGUGCCAACUACAGAAGGCCAACAUGAGGAUCACCCAUGUACAAACUAGAUGGAGGAUAUGUAGGUUCUA	–	–	6.19	4.24
AAGUCAGCAGGAUAUGCGAUGGUGUGCUAGGUAGCUUGCCCACAUGAGGAUCACCCAUGUAGAAGGGCUGGCUA	13.2	12.1	–	–
AAAAAGCGAGGAUAUACAUGAGGAUCACCCAUGUAAAAAACAUGGGAUGAAACAUCAUGUAGAAGGCGCAAAAA	22.6	26	–	–
GGUCCACAUGAGGAUCACCCAUGUCAGGAUAUAUACGGCACAAUAAUAAGUGCCGCCCAUAGAAGGGACGCUGG	15.7	26.1	–	–
CUUUUGGCAGGAUAUGCUUUUUUUGACAUGAGGAUCACCCAUGUGAUGCAUUUUGGGUUUGCAGAAGGGCCUGAGU	63.5	87.5	–	–
GGUACUCAAAGAGUACAAGGUCGAACAUGAGGAUCACCCAUGUAGGAUAUGCUAAGCAAGAAGUAGCAGAAGGACAUGUGCAGC	17.7	59.5	–	–
AGCUGUGGCCGAGGAUAUACAUCCUUUAUAAAACCGAAAUAUAAUCGGACAUGAGGAUCACCCAUGUAGAAGGCGGUCUCAGCA	51.4	702	–	–
GGUGCGUAUGUGAGGAUAUGCUGGUCCUUGGCUCGGCAGAAGGCACAUGAGGAUCACCCAUGUGGUGUCGUACU	130	46	–	–
CUUUUGUGAGGAUAUCAGUAGUAAAAUAAUAAAAUUACUACUGAGAAGGCACAUGAGGAUCACCCAUGUUCCUC	32.5	174	–	–
UACUUGUCAGGAUAUCUUACAUUUGCAUUAUAGCAACUCUUGGAGAAGGGACAUGAGGAUCACCCAUGUUUGGU	70.8	317	–	–
GUACUGACAGGAUAUACAUGAGGAUCACCCAUGUCCUUGUGCUGACAAAAGUCAGCACGUAGAAGGGUCUGUAC	22.9	207	–	–
GGAUAGGACAGAGGAUAUAAGUGCUAGAGAUACUAGCAAAAUUUCCUCACAUGAGGAUCACCCAUGUAGAAGGCUGUCCUAUCG	5.71	11.3	–	–
AAAUCUGCUGAGGAUAUGAUGACUGAGAGGUCAUCAGAAGGCGGUACAUGAGGAUCACCCAUGUCUAUGGGCAA	310	659	–	–
GGAUGACAAAGUCAUCCAAAUCGAACAUGAGGAUCACCCAUGUAGGAUAUGCUUCUCAAAGAGAAGCAGAAGGACAUGUGCUUU	37.8	228	–	–
GUAAACCUAGGAUAUACAUGAGGAUCACCCAUGUAAAGUUUCGUAAAAAGAUAAUCGAGUAGAAGGAGGUAGAU	21.4	23.4	–	–
